These results are taken from ChEMBL document CHEMBL4316659, “Selective Antiproliferative Withanolides from Species in the Genera Eriolarynx and Deprea” (J Nat Prod, 2019).

Structures are written as SMILES.

Data set [1] has as its system SW1573. As to the kind of experiment: Antiproliferative activity against human SW1573 cells incubated for 48 hrs in absence of P-gp and CYP3A4/5 inhibitor verapamil by SRB assay. The class given is functional. The following applies: SW1573, 48 h. Summed up: (§1)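 Wild-type SW1573 (2500 cells/well) and P-gp-overexpressing SW1573/Pgp (5000 cells/well) in RPMI 1640 with 5% FBS. Seeded 24 h, then exposed 48 h to serial dilutions (0.01−100 μM) with or without 10 μM verapamil (final) in the medium. Paclitaxel and vinblastine were reference drugs. SRB read at 530/620 nm. GI50 by NCI formulas, mean of at least two independent experiments ± SD.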

The test system of data set [2] is HBL-100. Kind of data set: Antiproliferative activity against human HBL100 cells incubated for 48 hrs by SRB assay. The settings on record: HBL-100, 48 h. It is filed as functional. The procedure, abridged:
(§2)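 Cells kept in RPMI 1640 with 5% FBS and 2 mM L-glutamine at 37 °C under 5% CO2. Seeded at 2500 (A549, HBL-100, HeLa, SW1573) or 5000 (T-47D, WiDr, BJ-hTERT) cells/well and left 24 h. Compounds added as serial dilutions (0.01−100 μM) for 48 h. SRB staining read at 530 and 620 nm. GI50 calculated by NCI formulas. Mean of at least two independent experiments ± SD.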
A general note: The SRB assay estimates cell density from bound dye.

For data set [3], the system named is SW1573. Kind of data set: Antiproliferative activity against human SW1573 cells over-expressing P-gp incubated for 48 hrs in presence of P-gp and CYP3A4/5 inhibitor verapamil by SRB assay. It is filed as functional. The settings on record: SW1573, 48 h. Summed up: as §1
For data set [4], the system named is HeLa. As to the kind of experiment: Antiproliferative activity against human HeLa cells incubated for 48 hrs by SRB assay. It is filed as functional. Summed up:
as §2

For data set [5], the system named is A549. As to the kind of experiment: Antiproliferative activity against human A549 cells incubated for 48 hrs by SRB assay. The following applies: A549, 48 h. The class given is functional. The procedure, abridged: as §2
Data set [6] concerns SW1573. Kind of data set: Antiproliferative activity against human SW1573 cells over-expressing P-gp incubated for 48 hrs in absence of P-gp and CYP3A4/5 inhibitor verapamil by SRB assay. It is filed as functional. The following applies: SW1573, 48 h. Summed up:
as §1

For data set [7], the system named is WiDr. As to the kind of experiment: Antiproliferative activity against human WiDr cells incubated for 48 hrs by SRB assay. The class given is functional. Summed up:
as §2

The nature of data set [8]: Antiproliferative activity against human hTERT-BJ cells incubated for 48 hrs by SRB assay. It is filed as cell-based. The procedure, abridged: as §2
Data set [9] concerns SW1573. Kind of data set: Antiproliferative activity against human SW1573 cells incubated for 48 hrs by SRB assay. The class given is functional. The settings on record: SW1573, 48 h. The procedure, abridged:
as §2

Data set [10] relates to T47D. As to the kind of experiment: Antiproliferative activity against human T47D cells incubated for 48 hrs by SRB assay. The class given is functional. The procedure, abridged: as §2
Data set [11] relates to SW1573. Kind of data set: Resistance factor, ratio of GI50 for Antiproliferative activity against human SW1573 cells over-expressing P-gp incubated for 48 hrs in absence of P-gp and CYP3A4/5 inhibitor verapamil by SRB assay to GI50 for antiproliferative activity against human SW1573 cells incubated for 48 hrs in absence of P-gp and CYP3A4/5 inhibitor verapamil by SRB assay. The class given is functional. Summed up:
(§3)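 Resistance factor is GI50 in SW1573/Pgp divided by GI50 in wild-type SW1573. Both come from 48 h SRB assays, run with 10 μM verapamil (final) or without it.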

The test system of data set [12] is SW1573. Kind of data set: Resistance factor, ratio of GI50 for Antiproliferative activity against human SW1573 cells over-expressing P-gp incubated for 48 hrs in presence of P-gp and CYP3A4/5 inhibitor verapamil by SRB assay to GI50 for antiproliferative activity against human SW1573 cells incubated for 48 hrs in presence of P-gp and CYP3A4/5 inhibitor verapamil by SRB assay. The class given is functional. Summed up:
as §3

In data set [13] the test system is SW1573. Kind of data set: Antiproliferative activity against human SW1573 cells incubated for 48 hrs in presence of P-gp and CYP3A4/5 inhibitor verapamil by SRB assay. The class given is functional. The settings on record: SW1573, 48 h. The procedure, abridged: as §1
Data set [14] in a line: Ratio of GI50 for antiproliferative activity against human hTERT-BJ cells incubated for 48 hrs by SRB assay to GI50 for antiproliferative activity against human HBL100 cells incubated for 48 hrs by SRB assay. Summed up: (§4)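 Selectivity is GI50 in the nontumor BJ-hTERT fibroblasts divided by GI50 in each tumor line. All values come from the same 48 h SRB assay, with 0.01−100 μM serial dilutions.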

Data set [15] in a line: Ratio of GI50 for antiproliferative activity against human hTERT-BJ cells incubated for 48 hrs by SRB assay to GI50 for antiproliferative activity against human T47D cells incubated for 48 hrs by SRB assay. The class given is toxicity, cell-based. The following applies: hTERT-BJ cells versus T47D cells, read-out: RatioGI50. Summed up:
as §4

A short description of data set [16]: Ratio of GI50 for antiproliferative activity against human hTERT-BJ cells incubated for 48 hrs by SRB assay to GI50 for antiproliferative activity against human A549 cells incubated for 48 hrs by SRB assay. Summed up:
as §4

A short description of data set [17]: Ratio of GI50 for antiproliferative activity against human hTERT-BJ cells incubated for 48 hrs by SRB assay to GI50 for antiproliferative activity against human WiDr cells incubated for 48 hrs by SRB assay. It is filed as toxicity, cell-based. The following applies: hTERT-BJ cells versus WiDr cells, read-out: RatioGI50. Summed up: as §4
Data set [18] can be described thus: Ratio of GI50 for antiproliferative activity against human hTERT-BJ cells incubated for 48 hrs by SRB assay to GI50 for antiproliferative activity against human SW1573 cells incubated for 48 hrs by SRB assay. It is filed as toxicity, cell-based. The following applies: hTERT-BJ cells versus SW1573 cells, read-out: RatioGI50. Summed up: as §4
A short description of data set [19]: Ratio of GI50 for antiproliferative activity against human hTERT-BJ cells incubated for 48 hrs by SRB assay to GI50 for antiproliferative activity against human HeLa cells incubated for 48 hrs by SRB assay. The class given is toxicity, cell-based. The settings on record: hTERT-BJ cells versus HeLa cells, read-out: RatioGI50. Summed up: as §4

One may read the GI50 as the concentration giving 50% growth inhibition. For `C[C@]12C(=O)C=CC=C1[C@H](O)[C@H]1O[C@]3([C@@H]4C[C@]5(C)C(=O)O[C@H]4C[C@@]5(C)O)CC[C@@]4(O3)[C@H]1[C@@H]2CC[C@]4(C)O`, the concentration for 50% growth inhibition (GI50) in data set [1] was 4100 nM; in data set [2], > 10 µM; in [3] it was 2700 nM; in data set [4], 3.3 µM; in [5] it was > 10 µM; in [6] it was 4500 nM. Also, the concentration for 50% growth inhibition (GI50) in [7] was > 10 µM; in [9], 4.4 µM; in data set [10], 6.4 µM; in data set [13] it was 5500 nM. Besides, halving of growth in [8] (GI50 at 48 h) required 5.3 µM. Also, the RatioGI50 in data set [11] amounted to 1.1; in [12], 0.5.

`C[C@]12C(=O)C=CCC1=C[C@H]1O[C@]3([C@@H]4C[C@]5(C)C(=O)O[C@H]4C[C@@]5(C)O)CC[C@@]4(O3)[C@H]1[C@@H]2CC[C@]4(C)O`: the concentration for 50% growth inhibition (GI50) in [2], in [4], in data set [5], in data set [7], in [9] and in data set [10] was > 10 µM throughout. Also, the RatioGI50 in data set [14] and in data set [16] was 2 - 10 throughout. The selectivity ratio at 48 h in [15], in [17], in data set [18] and in [19] was 2 to 10 in each case. In addition, in data set [8], the GI50 at 48 h was > 10 µM.

Consider `C[C@]1(O)CC[C@H]2[C@H]3[C@H](O[C@]4([C@@H]5C[C@]6(C)C(=O)O[C@H]5C[C@@]6(C)O)CC[C@@]31O4)[C@@H](O)[C@]13O[C@H]1C=CC(=O)[C@]23C`, for which the GI50 in data set [2], in data set [4], in data set [5], in data set [7], in data set [9] and in data set [10] was > 10 µM each time. Further, the selectivity ratio at 48 h in [15], in data set [17], in [18] and in data set [19] was 2 to 10 throughout.

As for `CC1=C(C)C(=O)O[C@@H]([C@]2(C)OC(O)[C@@]34CC[C@H]5[C@@H](CC=C6CC=CC(=O)[C@@]65C)[C@](O)(CC[C@H]23)O4)C1` (stereo partly drawn), the concentration for 50% growth inhibition (GI50) in [2] was > 10 µM; in [4], > 100 µM; in data set [5], > 10 µM; in data set [7], > 10 µM; in data set [9] it was > 10 µM; in [10] it was > 10 µM. For the same compound, the selectivity ratio at 48 h in data set [15], in data set [17], in data set [18] and in data set [19] was 2 to 10 throughout.

Regarding `CC1=C(C)C(=O)O[C@@H]([C@]2(C)OC(O)[C@]34CC[C@H]5[C@@H]([C@H](O)C=C6CC=CC(=O)[C@@]65C)[C@@H]3CC[C@H]24)C1` (stereo partly drawn), the concentration for 50% growth inhibition (GI50) in [2], in [4], in data set [5], in [7], in [9] and in data set [10] was > 10 µM each time. The selectivity ratio at 48 h in [15], in data set [17], in [18] and in data set [19] was 2 to 10 throughout.

For the compound `CC1=C(C)C(=O)O[C@@H]([C@](C)(O)[C@H]2CC[C@H]3[C@@H]4[C@@H](O)C=C5[C@@H](O)C=CC(=O)[C@]5(C)[C@H]4CC[C@]23CO)C1`, the GI50 in data set [2], in data set [4], in data set [5], in [7], in [9] and in data set [10] was > 10 µM in each case. Further, the selectivity ratio at 48 h in data set [15], in data set [17], in data set [18] and in [19] was 2 to 10 each time.

On to `CC1=C(CO)C(=O)O[C@@H]([C@]2(C)OC(O)[C@@]34CC[C@H]5[C@@H](CC=C6CC=CC(=O)[C@@]65C)[C@](O)(CC[C@H]23)O4)C1` (stereo partly drawn), for which the concentration for 50% growth inhibition (GI50) in [2], in data set [4], in [5], in [7], in [9] and in data set [10] was > 10 µM in each case. The selectivity ratio at 48 h in data set [15], in data set [17], in data set [18] and in data set [19] was 2 to 10 each time.

For `C[C@]12C(=O)CC=CC1=C[C@H]1O[C@]3([C@@H]4C[C@]5(C)C(=O)O[C@H]4C[C@@]5(C)O)CC[C@@]4(O3)[C@H]1[C@@H]2CC[C@]4(C)O`, the 50% growth inhibitory concentration (GI50) in data set [2], in [4], in [5], in data set [7], in data set [9] and in data set [10] was > 10 µM in each case. Further, the selectivity ratio at 48 h in data set [15], in data set [17], in [18] and in [19] was 2 to 10 in each case.

As to `CC1=C(C)C(=O)O[C@@H]([C@]2(C)OC(O)[C@]34CC[C@H]5[C@@H]([C@H](O)C=C6C=CCC(=O)[C@@]65C)[C@@H]3CC[C@H]24)C1` (stereo partly drawn), the GI50 in data set [2], in [4], in data set [5], in [7], in data set [9] and in data set [10] was > 10 µM in each case. Besides, the selectivity ratio at 48 h in [15], in [17], in data set [18] and in [19] was 2 to 10 in each case.

`CC(=O)O[C@H]1C(=O)[C@@]2(C)[C@H]([C@H](OC(=O)c3ccccc3)[C@]3(O)C[C@H](OC(=O)[C@H](O)[C@@H](NC(=O)c4ccccc4)c4ccccc4)C(C)=C1C3(C)C)[C@]1(OC(C)=O)CO[C@@H]1C[C@@H]2O` [PACLITAXEL]: the GI50 in data set [1] was 1.5 nM; in data set [3], 4.2 nM; in [6], 196 nM; in data set [13] it was 1.6 nM. The RatioGI50 in data set [11] was 128; in data set [12] it was 2.6.

`CC[C@]1(O)C[C@@H]2CN(CCc3c([nH]c4ccccc34)[C@@](C(=O)OC)(c3cc4c(cc3OC)N(C)[C@H]3[C@@](O)(C(=O)OC)[C@H](OC(C)=O)[C@]5(CC)C=CCN6CC[C@]43[C@@H]65)C2)C1` [VINBLASTINE]: the GI50 in data set [1] was found to be 0.9 nM; in data set [3], 1 nM; in data set [6], 2050 nM; in data set [13], 0.8 nM. Further, the RatioGI50 in data set [11] turned out to be 2388; in data set [12], 1.3.
